Converted amounts (≈) assume the structure as drawn. The source made the active and inactive calls. The calls are words filed in the database; no cut-off is given here.
Assays:
Assay type in all cases: functional
Staphylococcus aureus [1] = test: Antibacterial activity against ciprofloxacin susceptible Staphylococcus aureus subsp. aureus ATCC 13709 by broth microdilution method
In short: (§1)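 Broth microdilution per CLSI (NCCLS M7-A5) guidelines; MIC taken as lowest concentration inhibiting visible growth. Strains are ciprofloxacin-susceptible reference strains.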

Streptococcus pneumoniae [2] = test: Antibacterial activity against ciprofloxacin resistant Streptococcus pneumoniae OC5458 by broth microdilution method
In short: (§2)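 MIC determined by broth microdilution following CLSI (formerly NCCLS) M7-A5 guidelines for aerobically growing bacteria. MIC is the lowest compound concentration inhibiting visible growth. Strains are ciprofloxacin-resistant clinical isolates tested within a six-strain abbreviated panel.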

Streptococcus pneumoniae [3] = test: Antibacterial activity against ciprofloxacin resistant Streptococcus pneumoniae OC5465 by broth microdilution method; in short: as §2
Streptococcus pneumoniae [4] = test: Antibacterial activity against ciprofloxacin susceptible Streptococcus pneumoniae ATCC 49619 by broth microdilution method; in short: as §1
Streptococcus pneumoniae [5] = test: Antibacterial activity against ciprofloxacin resistant Streptococcus pneumoniae OC5462 by broth microdilution method; in short: as §2
Escherichia coli = test: Antibacterial activity against ciprofloxacin susceptible Escherichia coli ATCC 25922 by broth microdilution method; in short: as §1
Staphylococcus aureus [6] = test: Antimicrobial activity against Staphylococcus aureus subsp. aureus ATCC 13709 infected in po dosed Swiss Webster mouse treated 1 hr after infection measured fter 3 days; conditions: ATCC 13709, po
In short: (§3)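 Female Swiss-Webster mice infected ip with S. aureus ATCC13709; test compound given subcutaneously or orally 1 h post-infection; mortality followed for three days; untreated infected mice served as controls.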

Staphylococcus aureus [7] = test: Antimicrobial activity against Staphylococcus aureus subsp. aureus ATCC 13709 infected in sc dosed Swiss Webster mouse treated 1 hr after infection measured fter 3 days; conditions: ATCC 13709, sc; in short: as §3

Row | SMILES | MIC (Staphylococcus aureus [1]) | MIC (Streptococcus pneumoniae [2]) | MIC (Streptococcus pneumoniae [3]) | MIC (Streptococcus pneumoniae [4]) | MIC (Streptococcus pneumoniae [5]) | MIC (Escherichia coli) | ED50 (Staphylococcus aureus [6]) | ED50 (Staphylococcus aureus [7])
1 | COc1c(-c2cc3n(c2)CCN[C@@H]3C)c(F)cc2c1N(C1CC1)CC(C(=O)O)C2=O (stereo not given in full) | 0.25 µg/mL (≈ 0.605 µM) | > 16 µg/mL | 2 µg/mL (≈ 4.84 µM) | 2 µg/mL (≈ 4.84 µM) | 16 µg/mL (≈ 38.7 µM) | 8 µg/mL (≈ 19.3 µM) | – | –
2 | C[C@H]1Cn2cc(-c3nc4c(cc3F)C(=O)C(C(=O)O)CN4C3CC3)cc2CN1 (stereo not given in full) | 0.06 µg/mL (≈ 0.156 µM) | 8 µg/mL (≈ 20.8 µM) | 0.25 µg/mL (≈ 0.65 µM) | 0.5 µg/mL (≈ 1.3 µM) | 8 µg/mL (≈ 20.8 µM) | 2 µg/mL (≈ 5.2 µM) | – | –
3 | C[C@H]1COc2c(-c3cc4n(c3)CCNC4)c(F)cc3c2N1CC(C(=O)O)C3=O (stereo not given in full) | 0.5 µg/mL (≈ 1.3 µM) | > 16 µg/mL | 1 µg/mL (≈ 2.59 µM) | 2 µg/mL (≈ 5.19 µM) | > 16 µg/mL | > 16 µg/mL | – | –
4 | O=C(O)c1cn(C2CC2)c2cc(N3CCNCC3)c(F)cc2c1=O [CIPROFLOXACIN] | 0.12 µg/mL (≈ 0.362 µM) | > 16 µg/mL | > 16 µg/mL | 1 µg/mL (≈ 3.02 µM) | > 16 µg/mL | 0.03 µg/mL (≈ 0.0905 µM) | 10.8 mg/kg | 1.4 mg/kg
5 | C[C@@H]1NCCn2cc(-c3nc4c(cc3F)C(=O)C(C(=O)O)CN4C3CC3)cc21 (stereo not given in full) | 0.5 µg/mL (≈ 1.3 µM) | 8 µg/mL (≈ 20.8 µM) | 1 µg/mL (≈ 2.6 µM) | 1 µg/mL (≈ 2.6 µM) | 8 µg/mL (≈ 20.8 µM) | 8 µg/mL (≈ 20.8 µM) | – | –
6 | C[C@H]1Cn2cc(-c3ccc4c(c3OC(F)F)N(C3CC3)CC(C(=O)O)C4=O)cc2CN1 (stereo not given in full) | 0.12 µg/mL (≈ 0.278 µM) | 1 µg/mL (≈ 2.32 µM) | 1 µg/mL (≈ 2.32 µM) | 1 µg/mL (≈ 2.32 µM) | 8 µg/mL (≈ 18.5 µM) | 1 µg/mL (≈ 2.32 µM) | – | –
7 | C[C@H]1NCCn2cc(-c3cc4c(cc3F)C(=O)C(C(=O)O)CN4C3CC3)cc21 (stereo not given in full) | 0.25 µg/mL (≈ 0.652 µM) | 8 µg/mL (≈ 20.9 µM) | 0.25 µg/mL (≈ 0.652 µM) | 1 µg/mL (≈ 2.61 µM) | 16 µg/mL (≈ 41.7 µM) | 4 µg/mL (≈ 10.4 µM) | – | –
8 | O=C(O)C1CN(C2CC2)c2c(ccc(-c3cc4n(c3)CCNC4)c2OC(F)F)C1=O (stereo not given) | 0.06 µg/mL (≈ 0.144 µM) | inactive | 0.25 µg/mL (≈ 0.599 µM) | 0.5 µg/mL (≈ 1.2 µM) | 8 µg/mL (≈ 19.2 µM) | 1 µg/mL (≈ 2.4 µM) | – | –
9 | C[C@H]1Cn2cc(-c3nc4c(cc3F)C(=O)C(C(=O)O)CN4c3ccc(F)cc3F)cc2CN1 (stereo not given in full) | 0.12 µg/mL (≈ 0.263 µM) | 16 µg/mL (≈ 35.1 µM) | 2 µg/mL (≈ 4.38 µM) | 1 µg/mL (≈ 2.19 µM) | 16 µg/mL (≈ 35.1 µM) | 16 µg/mL (≈ 35.1 µM) | – | –
10 | C[C@@H]1NCCn2cc(-c3cc4c(cc3F)C(=O)C(C(=O)O)CN4C3CC3)cc21 (stereo not given in full) | 0.25 µg/mL (≈ 0.652 µM) | 4 µg/mL (≈ 10.4 µM) | 0.5 µg/mL (≈ 1.3 µM) | 1 µg/mL (≈ 2.61 µM) | 16 µg/mL (≈ 41.7 µM) | 4 µg/mL (≈ 10.4 µM) | – | –
11 | C[C@@H]1NCCn2cc(-c3c(F)cc4c5c3OC[C@H](C)N5CC(C(=O)O)C4=O)cc21 (stereo not given in full) | 0.25 µg/mL (≈ 0.626 µM) | 4 µg/mL (≈ 10 µM) | 0.5 µg/mL (≈ 1.25 µM) | 1 µg/mL (≈ 2.5 µM) | 8 µg/mL (≈ 20 µM) | 4 µg/mL (≈ 10 µM) | – | –
12 | C[C@@H]1NCCn2cc(-c3ccc4c(c3OC(F)F)N(C3CC3)CC(C(=O)O)C4=O)cc21 (stereo not given in full) | 0.5 µg/mL (≈ 1.16 µM) | 4 µg/mL (≈ 9.27 µM) | 2 µg/mL (≈ 4.64 µM) | 1 µg/mL (≈ 2.32 µM) | 16 µg/mL (≈ 37.1 µM) | 4 µg/mL (≈ 9.27 µM) | – | –
13 | C[C@@H]1NCCn2cc(-c3nc4c(cc3F)C(=O)C(C(=O)O)CN4c3ccc(F)cc3F)cc21 (stereo not given in full) | 1 µg/mL (≈ 2.19 µM) | > 16 µg/mL | 8 µg/mL (≈ 17.5 µM) | 4 µg/mL (≈ 8.76 µM) | > 16 µg/mL | > 16 µg/mL | – | –
14 | COc1c(-c2cc3n(c2)CCNC3)c(F)cc2c1N(C1CC1)CC(C(=O)O)C2=O (stereo not given) | 0.03 µg/mL (≈ 0.0751 µM) | 1 µg/mL (≈ 2.5 µM) | 0.12 µg/mL (≈ 0.3 µM) | 0.25 µg/mL (≈ 0.626 µM) | 1 µg/mL (≈ 2.5 µM) | 1 µg/mL (≈ 2.5 µM) | – | –
15 | C[C@H]1Cn2cc(-c3c(F)cc4c5c3OC[C@H](C)N5CC(C(=O)O)C4=O)cc2CN1 (stereo not given in full) | 0.25 µg/mL (≈ 0.626 µM) | 4 µg/mL (≈ 10 µM) | 0.5 µg/mL (≈ 1.25 µM) | 1 µg/mL (≈ 2.5 µM) | 8 µg/mL (≈ 20 µM) | 4 µg/mL (≈ 10 µM) | – | –
16 | C[C@H]1Cn2cc(-c3cc4c(cc3F)C(=O)C(C(=O)O)CN4C3CC3)cc2CN1 (stereo not given in full) | 0.06 µg/mL (≈ 0.156 µM) | 2 µg/mL (≈ 5.22 µM) | 0.12 µg/mL (≈ 0.313 µM) | 0.5 µg/mL (≈ 1.3 µM) | 4 µg/mL (≈ 10.4 µM) | 2 µg/mL (≈ 5.22 µM) | – | –
17 | COc1c(-c2cc3n(c2)CCN[C@H]3C)c(F)cc2c1N(C1CC1)CC(C(=O)O)C2=O (stereo not given in full) | 0.12 µg/mL (≈ 0.29 µM) | 1 µg/mL (≈ 2.42 µM) | 0.5 µg/mL (≈ 1.21 µM) | 0.5 µg/mL (≈ 1.21 µM) | 4 µg/mL (≈ 9.67 µM) | 2 µg/mL (≈ 4.84 µM) | – | –
18 | C[C@@H]1NCCn2cc(-c3c(F)cc4c(c3OC(F)F)N(C3CC3)CC(C(=O)O)C4=O)cc21 (stereo not given in full) | 0.25 µg/mL (≈ 0.556 µM) | 2 µg/mL (≈ 4.45 µM) | 2 µg/mL (≈ 4.45 µM) | 2 µg/mL (≈ 4.45 µM) | 8 µg/mL (≈ 17.8 µM) | 1 µg/mL (≈ 2.23 µM) | – | –
19 | COc1c(-c2cc3n(c2)C[C@@H](C)NC3)c(F)cc2c1N(C1CC1)CC(C(=O)O)C2=O (stereo not given in full) | 0.25 µg/mL (≈ 0.605 µM) | 1 µg/mL (≈ 2.42 µM) | 0.5 µg/mL (≈ 1.21 µM) | 0.25 µg/mL (≈ 0.605 µM) | 2 µg/mL (≈ 4.84 µM) | 1 µg/mL (≈ 2.42 µM) | – | –
20 | C[C@H]1NCCn2cc(-c3ccc4c(c3OC(F)F)N(C3CC3)CC(C(=O)O)C4=O)cc21 (stereo not given in full) | 0.5 µg/mL (≈ 1.16 µM) | 8 µg/mL (≈ 18.5 µM) | 4 µg/mL (≈ 9.27 µM) | 1 µg/mL (≈ 2.32 µM) | 16 µg/mL (≈ 37.1 µM) | 4 µg/mL (≈ 9.27 µM) | – | –
21 | COc1c(-c2cc3n(c2)C[C@H](C)NC3)c(F)cc2c1N(C1CC1)CC(C(=O)O)C2=O (stereo not given in full) | 0.03 µg/mL (≈ 0.0726 µM) | 0.5 µg/mL (≈ 1.21 µM) | 0.25 µg/mL (≈ 0.605 µM) | 0.12 µg/mL (≈ 0.29 µM) | 1 µg/mL (≈ 2.42 µM) | 0.5 µg/mL (≈ 1.21 µM) | 4 mg/kg | < 1.25 mg/kg

Source: ChEMBL document CHEMBL1155341, “Synthesis and antibacterial activity of 7-(1,2,3,4-tetrahydropyrrolo[1,2-a]pyrazin-7-yl) quinolones” (2009)
